Measured values from different studies.

`C=CC(=O)N1CCC[C@@H](n2nc(-c3ccc(Oc4ccccc4)cc3)c3c(N)ncnc32)C1` gave a GI50 of 0.57 µM (BCWM1; cell growth or viability; 48 h).
With `O=C(/C=C(O)/C=C/c1cccnc1)/C=C/c1c[nH]c2ccccc12` the IC50 was 9.2 µM (CHO-K1; cell growth or viability, MTT; 72 h).
For `O=[N+]([O-])c1ccc(-c2nc3ccccc3n2Cc2ccccc2)cc1`, the IC50 was 7.44 µM (human Rhabdomyosarcoma cell; cell growth or viability, MTT).
The inhibition of `Cc1cccc(/C=N/NC(=O)c2ccc(Nc3cc(C)nc4c(O)cccc34)cc2)n1` is reported as 19.9% (SMMC-7721; cell growth or viability, MTT; 20 µM).
For `Cc1ccc2nc(-c3cc(Br)ccc3O)[nH]c2c1`, the IC50 was 10.4 µM (human Rhabdomyosarcoma cell; cell growth or viability, MTT; 48 h).
The viability of `C/C(=N\O)c1ccc(-c2ccc(O)c(C)c2)c(Cl)c1O` is reported as 62% (NCI-H1299; cell growth or viability, MTT; 30 µM, 48 h).
`Cc1cc(Nc2ccc(C(=O)N/N=C/C3CCCCC3)cc2)c2cccc(O)c2n1` has an inhibition of 26.3% (SMMC-7721; cell growth or viability, MTT; 20 µM).
With `Cc1cc(Nc2ncc(Cl)c(Nc3ccccc3S(=O)(=O)C(C)C)n2)c(OC(C)C)cc1C1CCNCC1` the inhibition was 64.2% (NCI-H3122; cell growth or viability, MTT; 0.08 µg/mL, 72 h).
`Cc1cc(Nc2ccc(C(=O)N/N=C/c3nc4ccccc4[nH]3)cc2)c2cccc(O)c2n1` gave an inhibition of 28.3% (SMMC-7721; cell growth or viability, MTT; 20 µM).
For `COc1cc(/C=C/c2cc(/C=C/c3cccnc3)[nH]n2)ccc1O`, the IC50 was 13.2 µM (CHO-K1; cell growth or viability, MTT; 72 h).
The viability of `C/C(=N\O)c1ccc(-c2ccc(C(F)(F)F)cc2)c(Cl)c1O` is reported as 89% (NCI-H1299; cell growth or viability, MTT; 30 µM, 48 h).
`C[C@@H](Oc1cc(-c2cnn(C3CCNCC3)c2)cnc1N)c1c(Cl)ccc(F)c1Cl` has an inhibition of 18.1% (NCI-H3122; cell growth or viability, MTT; 0.008 µg/mL, 72 h).
`CCOc1ccc(-c2nc3ccccc3[nH]2)cc1` has an IC50 of 25.1 µM (human Rhabdomyosarcoma cell; cell growth or viability, MTT; 48 h).
`FC(F)(F)SCCOc1ccc(Oc2ccccc2)cc1` gave a CC50 of > 20 µM (Vero; cell growth or viability; 72 h).
`O=[N+]([O-])c1cccc(-c2nc3ccccc3[nH]2)c1` gave an IC50 of 50.3 µM (human Rhabdomyosarcoma cell; cell growth or viability, MTT; 48 h).
For `C=C(F)C(=O)N1CCN(c2nc(OC[C@@H]3CCCN3C)nc3c2CCN(c2cccc4cccc(Cl)c24)C3)C[C@@H]1CC#N`, the GI50 was 2.22 µM (NCI-H1437; cell growth or viability, ATP luminescence; 5 days).
With `Cn1nnc2c(C(N)=O)ncn2c1=O` the EC50 was 491 µM (MKN-45; cell growth or viability).
With `COc1cc(/C=C/C(=O)/C=C(O)/C=C/c2ccc[nH]2)ccc1O` the IC50 was 24.1 µM (CHO-K1; cell growth or viability, MTT; 72 h).
The IC50 of `COc1ccc(-c2nc3ccc(C)cc3[nH]2)cc1O` is reported as 48.7 µM (human Rhabdomyosarcoma cell; cell growth or viability, MTT; 48 h).
`O=C1CCC(N2Cc3cc(CNC(=O)C(F)(F)c4ccc(Cl)cc4)ccc3C2=O)C(=O)N1` (stereo not shown) has an EC50 of 0.00413 µM (MHHCALL4; cell growth or viability, ATP luminescence).
With `CC(=O)c1cccc(N=Nc2c(C(=O)O)cc(O)c(O)c2O)c1` the inhibition was 43% (RAW264.7; IL-6 release, inhibitor, ELISA; 10 µM, LPS-stimulated).
`c1cncc(-c2nc3ccccc3[nH]2)c1` has an IC50 of 87.7 µM (human Rhabdomyosarcoma cell; cell growth or viability, MTT; 48 h).
